We go through five molecules from ChEMBL document CHEMBL1250442, “Inhibiting gene expression at transcription start sites in chromosomal DNA with antigene RNAs” (Nat Chem Biol, 2005).

Holding throughout (format): functional
Test [1] concerns T47D. The experiment in a line: Inhibition of PR-A gene expression in human T47D cells at 25 nM by syber green assay. In outline:
(§1)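 T47D cells plated at 80,000/well without antibiotics two days before Oligofectamine transfection with agRNA duplex (25 or 100 nM final); medium changed at 24 h, harvest day 5 unless stated otherwise. TRIzol total RNA; PR mRNA by real-time PCR with SYBR Green: 50 °C 2 min, 95 °C 10 min, 40 cycles 95 °C 15 s/60 °C 1 min.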

The test system of test [2] is T47D. The experiment in a line: Inhibition of PR-B gene expression in human T47D cells at 25 nM by syber green assay. In outline:
as §1

Test [3] concerns T47D. The experiment in a line: Inhibition of PR-A mRNA gene expression in human T47D cells at 100 nM by syber green assay. In outline: as §1
For test [4], the system named is T47D. The experiment in a line: Inhibition of PR-B mRNA gene expression in human T47D cells at 100 nM by syber green assay. In outline: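 T47D cells in RPMI-1640 with 10% FBS, NEAA, insulin, 37 °C, 5% CO2. Plated two days before transfection without antibiotics. Oligofectamine-mediated duplex RNA transfection at 100 nM final, medium changed at 24 h, harvest five days post-transfection. Total RNA extracted with TRIzol. hPR mRNA quantified by SYBR Green qPCR: 50 °C 2 min, 95 °C 10 min, then 40 cycles of 95 °C 15 s / 60 °C 1 min.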

For orientation: inhibition means the drop in the measured response relative to a control, in per cent. A higher inhibition goes with a strong effect. Turning to `Cc1cn([C@@H]2O[C@H](COP(=O)(O)O[C@H]3C[C@H](n4cc(C)c(=O)[nH]c4=O)O[C@@H]3COP(=O)(O)O[C@H]3[C@@H](O)[C@H](n4ccc(N)nc4=O)O[C@@H]3COP(=O)(O)O[C@H]3[C@@H](O)[C@H](n4cnc5c(=O)[nH]c(N)nc54)O[C@@H]3COP(=O)(O)O[C@H]3[C@@H](O)[C@H](n4cnc5c(N)ncnc54)O[C@@H]3COP(=O)(O)O[C@H]3[C@@H](O)[C@H](n4ccc(N)nc4=O)O[C@@H]3COP(=O)(O)O[C@H]3[C@@H](O)[C@H](n4cnc5c(N)ncnc54)O[C@@H]3COP(=O)(O)O[C@H]3[C@@H](O)[C@H](n4ccc(N)nc4=O)O[C@@H]3COP(=O)(O)O[C@H]3[C@@H](O)[C@H](n4ccc(N)nc4=O)O[C@@H]3COP(=O)(O)O[C@H]3[C@@H](O)[C@H](n4ccc(=O)[nH]c4=O)O[C@@H]3COP(=O)(O)O[C@H]3[C@@H](O)[C@H](n4cnc5c(=O)[nH]c(N)nc54)O[C@@H]3COP(=O)(O)OC3[C@@H](O)[C@H](n4cnc5c(N)ncnc54)O[C@@H]3COP(=O)(O)O[C@H]3[C@@H](O)[C@H](n4ccc(N)nc4=O)O[C@@H]3COP(=O)(O)O[C@H]3[C@@H](O)[C@H](n4cnc5c(=O)[nH]c(N)nc54)O[C@@H]3COP(=O)(O)O[C@H]3[C@@H](O)[C@H](n4cnc5c(=O)[nH]c(N)nc54)O[C@@H]3COP(=O)(O)O[C@H]3[C@@H](O)[C@H](n4cnc5c(=O)[nH]c(N)nc54)O[C@@H]3COP(=O)(O)O[C@H]3[C@@H](O)[C@H](n4ccc(=O)[nH]c4=O)O[C@@H]3COP(=O)(O)O[C@H]3[C@@H](O)[C@H](n4ccc(N)nc4=O)O[C@@H]3COP(=O)(O)O[C@H]3[C@@H](O)[C@H](n4ccc(=O)[nH]c4=O)O[C@@H]3COP(=O)(O)O[C@H]3[C@@H](O)[C@H](n4cnc5c(=O)[nH]c(N)nc54)O[C@@H]3COP(=O)(O)O[C@H]3[C@@H](O)[C@H](n4ccc(=O)[nH]c4=O)O[C@@H]3CO)[C@@H](O)[C@H]2O)c(=O)[nH]c1=O` (some centres not stated), the inhibition at 0.025 µM with T47D [1] stood at 53%; with T47D [2], 75%. For the same molecule, the inhibition at 0.1 µM with T47D [3] was 67%; in the test with T47D [4] it was 91%.
Take `Cc1cn([C@H]2C[C@H](OP(=O)(O)OC[C@H]3O[C@@H](n4cc(C)c(=O)[nH]c4=O)C[C@@H]3O)[C@@H](COP(=O)(O)O[C@H]3[C@@H](O)[C@H](n4ccc(N)nc4=O)O[C@@H]3COP(=O)(O)O[C@H]3[C@@H](O)[C@H](n4cnc5c(=O)[nH]c(N)nc54)O[C@@H]3COP(=O)(O)O[C@H]3[C@@H](O)[C@H](n4cnc5c(N)ncnc54)O[C@@H]3COP(=O)(O)O[C@H]3[C@@H](O)[C@H](n4ccc(N)nc4=O)O[C@@H]3COP(=O)(O)O[C@H]3[C@@H](O)[C@H](n4cnc5c(N)ncnc54)O[C@@H]3COP(=O)(O)O[C@H]3[C@@H](O)[C@H](n4cnc5c(=O)[nH]c(N)nc54)O[C@@H]3COP(=O)(O)O[C@H]3[C@@H](O)[C@H](n4ccc(N)nc4=O)O[C@@H]3COP(=O)(O)O[C@H]3[C@@H](O)[C@H](n4ccc(=O)[nH]c4=O)O[C@@H]3COP(=O)(O)O[C@H]3[C@@H](O)[C@H](n4cnc5c(=O)[nH]c(N)nc54)O[C@@H]3COP(=O)(O)O[C@H]3[C@@H](O)[C@H](n4cnc5c(N)ncnc54)O[C@@H]3COP(=O)(O)O[C@H]3[C@@H](O)[C@H](n4ccc(N)nc4=O)O[C@@H]3COP(=O)(O)O[C@H]3[C@@H](O)[C@H](n4ccc(N)nc4=O)O[C@@H]3COP(=O)(O)O[C@H]3[C@@H](O)[C@H](n4cnc5c(=O)[nH]c(N)nc54)O[C@@H]3COP(=O)(O)O[C@H]3[C@@H](O)[C@H](n4ccc(N)nc4=O)O[C@@H]3COP(=O)(O)O[C@H]3[C@@H](O)[C@H](n4ccc(=O)[nH]c4=O)O[C@@H]3COP(=O)(O)O[C@H]3[C@@H](O)[C@H](n4ccc(N)nc4=O)O[C@@H]3COP(=O)(O)O[C@H]3[C@@H](O)[C@H](n4ccc(=O)[nH]c4=O)O[C@@H]3COP(=O)(O)O[C@H]3[C@@H](O)[C@H](n4cnc5c(=O)[nH]c(N)nc54)O[C@@H]3COP(=O)(O)O[C@H]3[C@@H](O)[C@H](n4ccc(=O)[nH]c4=O)O[C@@H]3CO)O2)c(=O)[nH]c1=O`: the inhibition at 0.1 µM with T47D [3] and with T47D [4] was less than 20% each time.
`Cc1cn([C@H]2C[C@H](OP(=O)(O)OC[C@H]3O[C@@H](n4cc(C)c(=O)[nH]c4=O)C[C@@H]3O)[C@@H](COP(=O)(O)O[C@H]3[C@@H](O)[C@H](n4ccc(N)nc4=O)O[C@@H]3COP(=O)(O)O[C@H]3[C@@H](O)[C@H](n4cnc5c(=O)[nH]c(N)nc54)O[C@@H]3COP(=O)(O)O[C@H]3[C@@H](O)[C@H](n4cnc5c(N)ncnc54)O[C@@H]3COP(=O)(O)O[C@H]3[C@@H](O)[C@H](n4cnc5c(=O)[nH]c(N)nc54)O[C@@H]3COP(=O)(O)O[C@H]3[C@@H](O)[C@H](n4cnc5c(N)ncnc54)O[C@@H]3COP(=O)(O)O[C@H]3[C@@H](O)[C@H](n4ccc(N)nc4=O)O[C@@H]3COP(=O)(O)O[C@H]3[C@@H](O)[C@H](n4ccc(N)nc4=O)O[C@@H]3COP(=O)(O)O[C@H]3[C@@H](O)[C@H](n4ccc(=O)[nH]c4=O)O[C@@H]3COP(=O)(O)O[C@H]3[C@@H](O)[C@H](n4cnc5c(=O)[nH]c(N)nc54)O[C@@H]3COP(=O)(O)O[C@H]3[C@@H](O)[C@H](n4cnc5c(N)ncnc54)O[C@@H]3COPO[C@H]3[C@@H](O)[C@H](n4ccc(N)nc4=O)O[C@@H]3COP(=O)(O)O[C@H]3[C@@H](O)[C@H](n4cnc5c(=O)[nH]c(N)nc54)O[C@@H]3COP(=O)(O)O[C@H]3[C@@H](O)[C@H](n4cnc5c(=O)[nH]c(N)nc54)O[C@@H]3COP(=O)(O)O[C@H]3[C@@H](O)[C@H](n4cnc5c(=O)[nH]c(N)nc54)O[C@@H]3COP(=O)(O)O[C@H]3[C@@H](O)[C@H](n4ccc(=O)[nH]c4=O)O[C@@H]3COP(=O)(O)O[C@H]3[C@@H](O)[C@H](n4ccc(N)nc4=O)O[C@@H]3COP(=O)(O)O[C@H]3[C@@H](O)[C@H](n4ccc(=O)[nH]c4=O)O[C@@H]3COP(=O)(O)O[C@H]3[C@@H](O)[C@H](n4ccc(N)nc4=O)O[C@@H]3COP(=O)(O)O[C@H]3[C@@H](O)[C@H](n4ccc(=O)[nH]c4=O)O[C@@H]3CO)O2)c(=O)[nH]c1=O` (some centres not stated): the inhibition at 0.1 µM with T47D [3] and in the test on T47D [4] was less than 20% throughout.
In the case of `Cc1cn([C@H]2C[C@H](OP(=O)(O)OC[C@H]3O[C@@H](n4cnc5c(=O)[nH]c(N)nc54)C[C@@H]3OP(=O)(O)OC[C@H]3O[C@@H](n4cc(C)c(=O)[nH]c4=O)C[C@@H]3OP(=O)(O)OC[C@H]3O[C@@H](n4ccc(N)nc4=O)C[C@@H]3OP(=O)(O)OC[C@H]3O[C@@H](n4cc(C)c(=O)[nH]c4=O)C[C@@H]3OP(=O)(O)OC[C@H]3O[C@@H](n4cnc5c(=O)[nH]c(N)nc54)C[C@@H]3OP(=O)(O)OC[C@H]3O[C@@H](n4cnc5c(=O)[nH]c(N)nc54)C[C@@H]3OP(=O)(O)OC[C@H]3O[C@@H](n4ccc(N)nc4=O)C[C@@H]3OP(=O)(O)OC[C@H]3O[C@@H](n4ccc(N)nc4=O)C[C@@H]3OP(=O)(O)OC[C@H]3O[C@@H](n4cnc5c(N)ncnc54)C[C@@H]3OP(=O)(O)OC[C@H]3O[C@@H](n4cnc5c(=O)[nH]c(N)nc54)C[C@@H]3OP(=O)(O)OC[C@H]3O[C@@H](n4cc(C)c(=O)[nH]c4=O)C[C@@H]3OP(=O)(O)OC[C@H]3O[C@@H](n4ccc(N)nc4=O)C[C@@H]3OP(=O)(O)OC[C@H]3O[C@@H](n4ccc(N)nc4=O)C[C@@H]3OP(=O)(O)OC[C@H]3O[C@@H](n4cnc5c(N)ncnc54)C[C@@H]3OP(=O)(O)OC[C@H]3O[C@@H](n4ccc(N)nc4=O)C[C@@H]3OP(=O)(O)OC[C@H]3O[C@@H](n4cnc5c(N)ncnc54)C[C@@H]3OP(=O)(O)OC[C@H]3O[C@@H](n4cnc5c(=O)[nH]c(N)nc54)C[C@@H]3OP(=O)(O)OC[C@H]3O[C@@H](n4ccc(N)nc4=O)C[C@@H]3OP(=O)(O)OC[C@H]3O[C@@H](n4cc(C)c(=O)[nH]c4=O)C[C@@H]3OP(=O)(O)OC[C@H]3O[C@@H](n4cc(C)c(=O)[nH]c4=O)C[C@@H]3O)[C@@H](CO)O2)c(=O)[nH]c1=O`, the inhibition at 0.1 µM in the test on T47D [3] and in the test on T47D [4] was less than 20% each time.
Regarding `Cc1cn([C@H]2C[C@H](OP(=O)(O)OC[C@H]3O[C@@H](n4cnc5c(=O)[nH]c(N)nc54)C[C@@H]3OP(=O)(O)OC[C@H]3O[C@@H](n4cc(C)c(=O)[nH]c4=O)C[C@@H]3OP(=O)(O)OC[C@H]3O[C@@H](n4ccc(N)nc4=O)C[C@@H]3OP(=O)(O)OC[C@H]3O[C@@H](n4cc(C)c(=O)[nH]c4=O)C[C@@H]3OP(=O)(O)OC[C@H]3O[C@@H](n4cnc5c(=O)[nH]c(N)nc54)C[C@@H]3OP(=O)(O)OC[C@H]3O[C@@H](n4cnc5c(=O)[nH]c(N)nc54)C[C@@H]3OP(=O)(O)OC[C@H]3O[C@@H](n4ccc(N)nc4=O)C[C@@H]3OP(=O)(O)OC[C@H]3O[C@@H](n4ccc(N)nc4=O)C[C@@H]3OP(=O)(O)OC[C@H]3O[C@@H](n4cnc5c(N)ncnc54)C[C@@H]3OP(=O)(O)OC[C@H]3O[C@@H](n4cnc5c(=O)[nH]c(N)nc54)C[C@@H]3OP(=O)(O)OC[C@H]3O[C@@H](n4cc(C)c(=O)[nH]c4=O)C[C@@H]3OP(=O)(O)OC[C@H]3O[C@@H](n4ccc(N)nc4=O)C[C@@H]3OP(=O)(O)OC[C@H]3O[C@@H](n4ccc(N)nc4=O)C[C@@H]3OP(=O)(O)OC[C@H]3O[C@@H](n4cnc5c(N)ncnc54)C[C@@H]3OP(=O)(O)OC[C@H]3O[C@@H](n4ccc(N)nc4=O)C[C@@H]3OP(=O)(O)OC[C@H]3O[C@@H](n4cnc5c(N)ncnc54)C[C@@H]3OP(=O)(O)OC[C@H]3O[C@@H](n4cnc5c(=O)[nH]c(N)nc54)C[C@@H]3OP(=O)(O)OC[C@H]3O[C@@H](n4ccc(N)nc4=O)C[C@@H]3O)[C@@H](CO)O2)c(=O)[nH]c1=O`, the inhibition at 0.1 µM with T47D [3] and in the test with T47D [4] was less than 20% throughout.
